According to ChEMBL document CHEMBL1764983, “Structure-activity study to develop cationic lipid-conjugated haloperidol derivatives as a new class of anticancer therapeutics” (J Med Chem, 2011):
The source made the active and inactive calls. The calls are words filed in the database; no cut-off is given here.

Tests used:
[1] = Induction of apoptosis in human HEK293 cells expressing sigma receptor assessed as viable cells using annexin V/propidium iodide staining at 5 uM after 24 hrs by flow cytometry (reference value: 99.76%); format: cell-based; conditions: read-out: Activity
[2] = tested on: MDA-MB-231; assay: Cytotoxicity against human MDA-MB-231 cells expressing sigma receptor at 0.5 to 50 uM after 48 hrs by MTT assay; format: functional, cell-based
How it was run: (§1)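 MTT reduction assay. Cells grown in RPMI-1640 with 10% FBS at 37 °C, 5% CO₂, and used at 85-90% confluency. Seeded at 5000 cells/well 18-24 h ahead, then exposed continuously for 48 h in triplicate wells. Working solutions made in 10% FBS medium with DMSO ≤1%. Cells washed before MTT.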

[3] = tested on: MCF7; assay: Induction of apoptosis in human MCF7 cells expressing sigma receptor assessed as necrotic cells using annexin V/propidium iodide staining at 5 uM after 24 hrs by flow cytometry (reference value: 0.27%); format: functional
[4] = Induction of apoptosis in against african green monkey COS1 cells expressing sigma receptor assessed as viable cells using annexin V/propidium iodide staining at 5 uM after 24 hrs by flow cytometry (reference value: 99.82%); format: cell-based; conditions: chlorocebus aethiops, COS-1 cells expressing sigma receptor; read-out: Activity
[5] = tested on: HEK293; assay: Induction of apoptosis in human HEK293 cells expressing sigma receptor assessed as early apoptotic cells using annexin V/propidium iodide staining at 5 uM after 24 hrs by flow cytometry (reference value: […]); format: cell-based; conditions: hek293, 24 h
[6] = tested on: HEK293; assay: Induction of apoptosis in human HEK293 cells expressing sigma receptor assessed as necrotic cells using annexin V/propidium iodide staining at 5 uM after 24 hrs by flow cytometry (reference value: 0.06%); format: cell-based; conditions: hek293, 24 h
[7] = tested on: MCF7; assay: Induction of apoptosis in human MCF7 cells expressing sigma receptor assessed as early apoptotic cells using annexin V/propidium iodide staining at 5 uM after 24 hrs by flow cytometry (reference value: 0.92%); format: functional
[8] = tested on: B16-F10; assay: Induction of apoptosis in mouse B16F10 cells expressing sigma receptor assessed as necrotic cells using annexin V/propidium iodide staining at 5 uM after 24 hrs by flow cytometry (reference value: 0.25%); format: functional
[9] = tested on: COS-1; assay: Induction of apoptosis in against african green monkey COS1 cells expressing sigma receptor assessed as early apoptotic cells using annexin V/propidium iodide staining at 5 uM after 24 hrs by flow cytometry (reference value: 0.06%); format: cell-based; conditions: chlorocebus aethiops, cos-1, 24 h
[10] = tested on: B16-F10; assay: Induction of apoptosis in mouse B16F10 cells expressing sigma receptor assessed as viable cells using annexin V/propidium iodide staining at 5 uM after 24 hrs by flow cytometry (reference value: 98.30%); format: functional
[11] = tested on: MCF7; assay: Induction of apoptosis in human MCF7 cells expressing sigma receptor assessed as viable cells using annexin V/propidium iodide staining at 5 uM after 24 hrs by flow cytometry (reference value: 97.33%); format: functional
[12] = tested on: MCF7; assay: Cytotoxicity against human MCF7 cells expressing sigma receptor at 0.5 to 50 uM after 48 hrs by MTT assay; format: functional, cell-based; how it was run: as §1
[13] = tested on: COS-1; assay: Induction of apoptosis in against african green monkey COS1 cells expressing sigma receptor assessed as late apoptotic cells using annexin V/propidium iodide staining at 5 uM after 24 hrs by flow cytometry (reference value: 0.04%); format: cell-based; conditions: chlorocebus aethiops, cos-1, 24 h
[14] = tested on: MCF7; assay: Induction of apoptosis in human MCF7 cells expressing sigma receptor assessed as late apoptotic cells using annexin V/propidium iodide staining at 5 uM after 24 hrs by flow cytometry (reference value: 1.48%); format: functional
[15] = tested on: HEK293; assay: Induction of apoptosis in human HEK293 cells expressing sigma receptor assessed as late apoptotic cells using annexin V/propidium iodide staining at 5 uM after 24 hrs by flow cytometry (reference value: […]); format: cell-based; conditions: hek293, 24 h
[16] = tested on: COS-1; assay: Induction of apoptosis in against african green monkey COS1 cells expressing sigma receptor assessed as necrotic cells using annexin V/propidium iodide staining at 5 uM after 24 hrs by flow cytometry (reference value: 0.08%); format: cell-based; conditions: chlorocebus aethiops, cos-1, 24 h
[17] = tested on: B16-F10; assay: Induction of apoptosis in mouse B16F10 cells expressing sigma receptor assessed as late apoptotic cells using annexin V/propidium iodide staining at 5 uM after 24 hrs by flow cytometry (reference value: 1.21%); format: functional
[18] = tested on: B16-F10; assay: Induction of apoptosis in mouse B16F10 cells expressing sigma receptor assessed as early apoptotic cells using annexin V/propidium iodide staining at 5 uM after 24 hrs by flow cytometry (reference value: 0.92%); format: functional
[19] = tested on: B16-F10; assay: Induction of apoptosis in mouse B16F10 cells expressing sigma receptor assessed as decrease of Bcl-2 protein expression at 10 uM after 24 hrs by Western blotting; format: functional, cell-based
How it was run: (§2)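 B16F10 cells (in RPMI) and HUVEC (passages 2-3, in EBM with bullet kit minus serum) exposed to 10 μM compound or left untreated for 24 h under charcoal-stripped serum conditions. Whole-cell lysates made in cold RIPA (pH 7.4) with phosphatase/protease inhibitors and 2 mM vanadate. SDS-PAGE gradient gel, PVDF transfer, probed for caspase 3, Bax, Bcl-2, Akt, pAkt and β-actin with HRP-chemiluminescence detection.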

[20] = tested on: ZR-75-1; assay: Cytotoxicity against human ZR-75-1 cells expressing sigma receptor after 48 hrs by MTT assay; format: functional, cell-based; conditions: ZR-75-1, 48 h; how it was run: as §1
[21] = tested on: B16-F10; assay: Antitumor activity against mouse B16F10 cells expressing sigma receptor xenografted in C57BL6/J mouse assessed as tumor regression at 7.5 mg/kg, ip administered 5 times with gap 2 to 3 days; format: functional, organism-based; design: dose 7.5 mg/kg
How it was run: (§3)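 Male C57BL6/J mice, 6-8 weeks old, given 2 × 10⁵ B16F10 cells s.c. in the lower right abdomen. From day 11, groups of four mice received 7.5 mg/kg i.p. in PBS with 10% DMSO, five injections 2-3 days apart. Tumours measured three times a week; volume = 0.5ab². Tumours excised on day 23, cut as 10 μm cryosections, fixed and fluorometric TUNEL-stained.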

[22] = tested on: COS-1; assay: Cytotoxicity against african green monkey COS1 cells expressing sigma receptor after 48 hrs by MTT assay; format: cell-based; conditions: Chlorocebus aethiops, COS-1, 48 h; how it was run: as §1
[23] = tested on: HUVEC; assay: Induction of apoptosis in HUVEC assessed as increase of cleaved caspase 3 expression at 10 uM after 24 hrs by Western blotting; format: functional, cell-based; conditions: Homo sapiens; how it was run: as §2
[24] = tested on: B16-F10; assay: Cytotoxicity against mouse B16F10 cells expressing sigma receptor after 48 hrs by MTT assay; format: functional, cell-based; conditions: B16-F10, 48 h; how it was run: as §1
[25] = tested on: B16-F10; assay: Induction of apoptosis in mouse B16F10 cells expressing sigma receptor assessed as increase of Bax/Bcl-2 protein ratio at 10 uM after 24 hrs by Western blotting; format: functional, cell-based; how it was run: as §2
[26] = tested on: MCF7; assay: Cytotoxicity against sigma receptor depleted human MCF7 cells assessed as cell viability at 10 uM after 48 hrs by MTT assay in presence of siRNA treated for 4 hrs before compound challenge
[27] = tested on: B16-F10; assay: Induction of apoptosis in mouse B16F10 cells expressing sigma receptor assessed as phosphorylated Akt level at 10 uM after 24 hrs by Western blotting; format: functional, cell-based; how it was run: as §2
[28] = tested on: HUVEC; assay: Induction of apoptosis in HUVEC assessed as increase of Bax/Bcl-2 protein ratio at 10 uM after 24 hrs by Western blotting; format: functional, cell-based; conditions: Homo sapiens; how it was run: as §2
[29] = tested on: B16-F10; assay: Induction of apoptosis in mouse B16F10 cells expressing sigma receptor assessed as increase of cleaved caspase 3 expression at 10 uM after 24 hrs by Western blotting; format: functional, cell-based; how it was run: as §2
[30] = tested on: HEK293; assay: Cytotoxicity against human HEK293 cells expressing sigma receptor after 48 hrs by MTT assay; format: cell-based; conditions: HEK293, 48 h; how it was run: as §1
[31] = tested on: B16-F10; assay: Antitumor activity against mouse B16F10 cells expressing sigma receptor xenografted in C57BL6/J mouse assessed as increase of apoptotic region in tumor at 7.5 mg/kg, ip administered 5 times with gap 2 to 3 days by TUNEL assay; format: functional, organism-based; design: dose 7.5 mg/kg; how it was run: as §3
[32] = tested on: MDA-MB-231; assay: Cytotoxicity against human MDA-MB-231 cells expressing sigma receptor after 48 hrs by MTT assay; format: functional, cell-based; conditions: MDA-MB-231, 48 h; how it was run: as §1
[33] = tested on: MCF7; assay: Cytotoxicity against human MCF7 cells expressing sigma receptor after 48 hrs by MTT assay; format: functional, cell-based; conditions: MCF7, 48 h; how it was run: as §1
[34] = tested on: B16-F10; assay: Induction of apoptosis in mouse B16F10 cells expressing sigma receptor assessed as increase of Bax protein expression at 10 uM after 24 hrs by Western blotting; format: functional, cell-based; how it was run: as §2
[35] = tested on: HUVEC; assay: Induction of apoptosis in HUVEC assessed as phosphorylated Akt level at 10 uM after 24 hrs by Western blotting; format: functional, cell-based; conditions: Homo sapiens; how it was run: as §2

Structure (SMILES) | viability at 24 h, 5 µM [1] | Activity [2] | Activity [3] | viability at 24 h, 5 µM [4] | Activity [5] | Activity [6] | Activity [7] | Activity [8] | Activity [9] | Activity [10] | Activity [11] | Activity [12] | Activity [13] | Activity [14] | Activity [15] | Activity [16] | Activity [17] | Activity [18] | other results
O=C(CCCN1CCC(O)(c2ccc(Cl)cc2)CC1)c1ccc(F)cc1 [HALOPERIDOL] | 99.6% | Active | 0.09% | 99.6% | 0.11% | 0.07% | 0.51% | 1.58% | 0.11% | 97.17% | 97.66% | Active | 0.16% | 1.74% | 0.18% | 0.17% | 0.95% | 0.29% | 
CCCCCCCCCCCC[N+](C)(CCCCCCCCCCCC)CC(=O)NCCC(=O)OC1(c2ccc(Cl)cc2)CCN(CCCC(=O)c2ccc(F)cc2)CC1 |  | Active |  |  |  |  |  |  |  |  |  | Active |  |  |  |  |  |  | 
CCCCCCCC[N+](C)(CCCCCCCC)CC(=O)NCCC(=O)OC1(c2ccc(Cl)cc2)CCN(CCCC(=O)c2ccc(F)cc2)CC1.[Cl-] | 99.6% | Active | 14.35% | 99.7% | 0.14% | 0.14% | 5.02% | 1.03% | 0.11% | 41.47% | 47.43% | Active | 0.06% | 33.2% | 0.15% | 0.12% | 53.41% | 4.1% | Activity [19]: Active; IC50 [20]: 2500 nM; Activity [21]: Active; IC50 [22]: 7000 nM; Activity [23]: Active; IC50 [24]: 2500 nM; Activity [25]: Active; viability at 10 µM [26]: 25%; Activity [27]: Active; Activity [28]: Active; Activity [29]: Active; IC50 [30]: 7000 nM; Activity [31]: Active; IC50 [32]: 2500 nM; IC50 [33]: 2500 nM; Activity [34]: Active; Activity [35]: Active
CCCCCCCCCCCCCCCC[N+](C)(CCCCCCCCCCCCCCCC)CC(=O)NCCC(=O)OC1(c2ccc(Cl)cc2)CCN(CCCC(=O)c2ccc(F)cc2)CC1 |  | Active |  |  |  |  |  |  |  |  |  | Active |  |  |  |  |  |  | 
CCCC[N+](C)(CCCC)CC(=O)NCCC(=O)OC1(c2ccc(Cl)cc2)CCN(CCCC(=O)c2ccc(F)cc2)CC1 |  | Active |  |  |  |  |  |  |  |  |  | Active |  |  |  |  |  |  | 
